# RBBP9 inhibitor: blocks human serine hydrolase RBBP9; inhibition, % at 7.94 µM; recombinant RBBP9, FP-Rh probe fluorescence polarization; 220,000 tested, 0.2% active; O75884;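 active means inhibition above the campaign mean of all tested compounds plus 3 SD, cut at about 14% in these data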
# Target sequence (O75884 whole entry, looked up): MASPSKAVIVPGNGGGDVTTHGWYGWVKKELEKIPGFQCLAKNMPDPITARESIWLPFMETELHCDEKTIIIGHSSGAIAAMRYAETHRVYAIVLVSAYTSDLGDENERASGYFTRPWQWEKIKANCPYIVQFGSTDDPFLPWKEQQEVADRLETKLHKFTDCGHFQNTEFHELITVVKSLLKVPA
#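 Controls: DMSO-treated enzyme wells and wells lacking RBBP9 | Material: RBBP9 protein | Technique: Fluorescence polarization | Replication: Single well per compound, no replicates | Buffer or medium: Tris-NaCl-Pluronic buffer, pH 8.0 | Timing: 30 min compound preincubation, 45 min probe labeling, 25 °C | Read-out basis: Percent inhibition from mP, scaled between DMSO and no-protein wells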
# ABHD5-PLIN5 inh: blocks binding of human ABHD5 to perilipin-5; 360,000 tested, 0.78% active; inhibition, % at 4 µM; Split G. princeps luciferase complementation, luminescence, 4 h; Q00G26+Q8WTS1; AID 602281;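 active means inhibition above the mean inhibition across every tested compound plus 3 SD, cut at about 22% in these data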
# LEDGF integ inh: blocks HIV-1 LEDGF/p75-dependent DNA integration. TR-FRET IN-LEDGF/p75 DNA integration, Eu/Cy5. inhibition, % at 3.7 µM. 370,000 tested, 0.64% active. AID 743269;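 active means inhibition above the screen-wide mean plus 3 SD, cut at about 13% in these data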;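 further: signal is the Cy5 over europium emission ratio at 671 and 618 nm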
# MBD2 DNA inh: inhibitors of human MBD2 binding to methylated oligonucleotide | TR-FRET | inhibition, % at 4.4 µM | 370,000 tested, 0.31% active; in the data active means inhibition above about 13%
# Target sequence (Q9UBB5 whole entry, looked up): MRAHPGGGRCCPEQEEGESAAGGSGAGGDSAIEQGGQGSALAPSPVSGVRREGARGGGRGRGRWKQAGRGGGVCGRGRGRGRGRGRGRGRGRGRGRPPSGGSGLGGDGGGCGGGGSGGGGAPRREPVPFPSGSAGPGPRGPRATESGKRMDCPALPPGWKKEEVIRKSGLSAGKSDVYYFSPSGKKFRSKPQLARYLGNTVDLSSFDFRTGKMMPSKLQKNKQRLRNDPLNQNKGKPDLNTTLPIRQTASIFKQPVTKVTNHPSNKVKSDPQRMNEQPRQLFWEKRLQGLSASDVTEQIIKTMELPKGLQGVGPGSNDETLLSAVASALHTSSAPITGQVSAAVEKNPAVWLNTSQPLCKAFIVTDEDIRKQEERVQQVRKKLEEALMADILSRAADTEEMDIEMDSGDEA
# PRMT1 inh: blocks human protein arginine methyltransferase 1 | 370,000 tested, 1.3% active | inhibition, % at 2.79 µM | AID 652257 | recombinant PRMT1, activity-based probe fluorescence polarization | Q99873;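 active means inhibition above about 21% made by adding two undisclosed values, limit read from the data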
# UHRF1 binding: human UHRF1 methylated DNA binding inhibitors; Q96T88; UHRF1 binding to methylated oligo, TR-FRET; inhibition, % at 4.4 µM; 370,000 tested, 0.75% active; in the data active means inhibition above about 21%;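 further: UHRF1 SRA domain binding a hemimethylated CpG hairpin DNA probe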
# Hits are given with their value; - = inactive; . = no result shown. Shown are actives, neighbours in structure and some others; about 3.1% of the full set was active somewhere.
SMILES,RBBP9 inhibitor,ABHD5-PLIN5 inh,LEDGF integ inh,MBD2 DNA inh,PRMT1 inh,UHRF1 binding
CCCc1nc2ccc(C(=O)OC)cn2c1Cc1ccccc1OC,.,.,-,-,-,23
COCC(=O)OCC(=O)N1N=C(c2ccc(Cl)cc2)CC1c1ccco1 (configuration not stated),-,-,-,-,-,-
COc1ccc(-c2noc(C3CCCN(C(=O)Nc4cc(C)cc(C)c4)C3)n2)cc1 (configuration not stated),.,.,-,-,-,-
COc1ccc(-c2cc(-c3ccccc3)nc(Cl)n2)cc1OC,.,-,-,-,-,30
N#Cc1cc(-c2ccccc2)nn1-c1ccccc1,-,-,-,-,23,-
CCN(CCNCC(O)COCc1ccc(Cl)cc1)c1cccc(C)c1 (configuration not stated),-,-,-,-,-,29
COCCCn1cc(CN(C)C2CN(Cc3cn(CCCOC)nn3)S(=O)(=O)C2)nn1 (configuration not stated),.,-,-,-,-,24
CCN(CC(=O)NCc1cccs1)S(=O)(=O)c1cccc(C(C)=O)c1,-,-,-,-,-,24
C=C(C)C(=O)Nc1cccc(C2=NOC3(C2)C[C@H](C(N)=O)N(C(=O)c2ccccc2)C3)c1 (some centres not stated),.,-,-,-,-,26
O=C(OCc1cn(Cc2ccc(F)c(F)c2)nn1)N1CCCC1,.,.,-,-,-,-
CCOC(=O)c1ccc(N2C(=O)CC(Sc3ncccn3)C2=O)cc1 (configuration not stated),.,-,-,-,21,-
O=C(Nc1ccccc1NC(=O)c1csnn1)c1csnn1,-,-,-,-,-,-
COc1ccc(CNC(=O)c2cc(S(=O)(=O)N3CCCCC3)ccc2N2CCOCC2)cc1OC,.,-,-,-,-,30
CCNCc1ccccc1OCc1ccccc1,-,-,-,-,-,-
COC(=O)c1cn(-c2ccc3c(c2)[C@@]2(CC(=O)N(C)C2c2ccccc2)C(=O)N3CC(C)C)nn1 (some centres not stated),.,.,-,-,-,-
C=CCOc1ccc(/C=C\c2nc(O)c([N+](=O)[O-])c(=O)[nH]2)cc1OCC,.,-,-,-,-,-
O=C(NCSc1ccnc(SCNC(=O)c2ccccc2)n1)c1ccccc1,-,-,-,-,-,-
COc1ccc(CNCc2ccncc2)c(OC)c1,.,-,-,-,-,-
Cc1ccc(NS(=O)(=O)c2cccs2)nc1,.,-,-,-,-,30.1
COC(=O)C[C@H]1CC[C@H]2[C@H](COc3ccc(NS(=O)(=O)c4cccc(F)c4)cc3C(=O)N2C)O1,.,.,-,-,-,-
Cc1cccc(-c2cccc3c4c([nH]c23)[C@@H]2C[C@H](N(C)C(=O)c3ccco3)[C@H]([C@H](C)O)CN2CC4)c1,.,.,-,-,-,-
O=C(COC(=O)/C=C/c1ccco1)Nc1ncc(Cl)cc1Cl,-,-,-,-,-,-
CCCCN1CN2Cc3cc(OC)ccc3C2CS1(=O)=O (configuration not stated),.,.,-,-,-,-
COc1cc(C2C(C#N)=C(N)OC3=C2C(=O)CCC3)c([N+](=O)[O-])cc1OC (configuration not stated),-,-,13,-,21,-
CC1CCN(c2cc(N3CCOCC3)c([N+](=O)[O-])cc2F)CC1,-,-,-,-,-,-
SMILES,RBBP9 inhibitor,ABHD5-PLIN5 inh,LEDGF integ inh,MBD2 DNA inh,PRMT1 inh,UHRF1 binding
Cc1ccc(C(=O)/C=C/C(=O)c2ccc(C)cc2)cc1,-,23.0,-,-,-,-
COC(=O)[C@]12C[C@H](CC(=O)NCc3ccc(C)o3)C(=O)N(CCc3ccc(OC)c(OC)c3)C1=C[C@H](C(C)C)O[C@@H]2C1CC1,.,.,-,-,-,-
O=C(Nc1c(-c2ccccc2)[nH][nH]c1=O)c1ccco1,.,-,-,-,-,63
COc1cc(S(=O)(=O)N(Cc2cccnc2)Cc2ccco2)ccc1-n1cnnn1,-,-,-,-,-,21
Cc1cc(OCC(C)CN2CCC(C(O)(c3ccccc3)c3ccccc3)CC2)ccc1Br (configuration not stated),.,.,-,-,-,-
CN(C)c1nc(=NCc2ccco2)ss1,-,89.6,.,.,.,.
c1ccc(-c2ccc3nnnn3n2)cc1,-,-,-,-,-,-
Cc1nc2ccc(S(=O)(=O)NCC(=O)NCc3ccccc3Cl)cc2s1,.,.,-,-,-,-
N=c1c(S(=O)(=O)c2ccc(Br)cc2)cc2c(=O)n3ccccc3nc2n1Cc1ccco1,.,33.6,-,-,-,-
CC(C)Cn1c(N)c(C(=O)CSc2nnc(-c3ccco3)n2C)c(=O)n(C)c1=O,.,-,-,-,-,33
O=C(O)c1ccc(Cl)c(NC(=S)NC(=O)c2ccccc2[N+](=O)[O-])c1,-,-,-,-,23.5,-
CCOC(=O)[C@@]12CCCC=C1N(CCc1ccc(Cl)cc1)C(=O)[C@H]2CC(=O)NCc1cccc2ccccc12,.,.,-,-,-,-
COC(=O)c1ccc2nc(-c3ccccc3)c(Cc3ccc(C)cc3)n2c1,.,-,-,-,-,-
COc1ccc(S(=O)(=O)Nc2ccc3c(c2)C(=O)N([C@@H](C)CO)C[C@@H](C)[C@H](CN(C)C(=O)CCCN(C)C)OCCCC[C@H](C)O3)cc1,.,-,-,-,-,29.0
Brc1ccc(CSc2nnc3ccccn23)cc1,-,-,-,-,-,32.6
C=CCn1c(COc2ccc(C)cc2)nnc1SCC(=O)Nc1ccc(Oc2ccccc2)cc1,.,.,-,-,-,-
O=S(=O)(Nc1c(S(=O)(=O)c2ccccc2)c2nc3ccccc3nc2n1C1CCCCC1)c1ccccc1,-,-,33.2,-,-,-
O=C(C[n+]1ccc(C(=O)N/N=C/c2ccc(OCc3ccccc3)cc2)cc1)c1ccccc1,-,26.3,-,-,-,-
Cc1ccc(NC(=S)Nc2ccc(-c3nnc4n3CCCCC4)cc2)cc1C,.,.,-,-,-,-
CCCC(=O)Nc1cc(S(=O)(=O)N2CCCCC2)ccc1N1CCOCC1,.,-,-,-,-,21
COc1cccc(C2C(C#N)=C(N)Oc3cc(C)n(Cc4ccco4)c(=O)c32)c1 (configuration not stated),-,22,-,-,-,-
O=C(OCc1ccc(F)cc1)c1ccc2c(c1)-c1ccccc1C2=O,-,-,-,-,-,-

# Assay outcomes as filed in PubChem.
